Assay results published in ChEMBL document CHEMBL2203099, “Identification of a crucial amino acid in the helix position 6.51 of human tachykinin neurokinin 1 and 3 receptors contributing to the insurmountable mode of antagonism by dual NK₁/NK₃ antagonists” (J Med Chem, 2012).
Residue numbers refer to the chain shown, from its start. Calls of active or inactive are those of the source. No cut-off for these calls is given here.

Legend:
HEK293 [1] = test: Selectivity ratio of Ki for human NK3 Y247W mutant expressed in HEK293 cells to Ki for wild type human NK3 receptor expressed in HEK293 cells; format: cell-based
Substance-P receptor [2] = biological target: T1, Substance-P receptor (Homo sapiens, UniProt P25103); test: Displacement of radioligand [3H]SP from wild type human NK1 receptor expressed in HEK293 cells; format: cell-based
Method in brief: (§1)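 Membranes from transiently transfected HEK293 cells, 2.5 μg protein/well, in 50 mM HEPES pH 7.4 with 3 mM MnCl2, phosphoramidon, leupeptin and 0.04% BSA. 10 competitor concentrations (0.0003–10 μM), 90 min at rt. Nonspecific binding with 10 μM NK1 antagonist. Filtration, then scintillation counting. Ki by Cheng–Prusoff. Three experiments, each in duplicate.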

Neuromedin-K receptor [3] = biological target: T2, Neuromedin-K receptor (Homo sapiens, UniProt P29371); test: Binding affinity to wild type human NK3 receptor
T2 sequence (P29371 whole entry): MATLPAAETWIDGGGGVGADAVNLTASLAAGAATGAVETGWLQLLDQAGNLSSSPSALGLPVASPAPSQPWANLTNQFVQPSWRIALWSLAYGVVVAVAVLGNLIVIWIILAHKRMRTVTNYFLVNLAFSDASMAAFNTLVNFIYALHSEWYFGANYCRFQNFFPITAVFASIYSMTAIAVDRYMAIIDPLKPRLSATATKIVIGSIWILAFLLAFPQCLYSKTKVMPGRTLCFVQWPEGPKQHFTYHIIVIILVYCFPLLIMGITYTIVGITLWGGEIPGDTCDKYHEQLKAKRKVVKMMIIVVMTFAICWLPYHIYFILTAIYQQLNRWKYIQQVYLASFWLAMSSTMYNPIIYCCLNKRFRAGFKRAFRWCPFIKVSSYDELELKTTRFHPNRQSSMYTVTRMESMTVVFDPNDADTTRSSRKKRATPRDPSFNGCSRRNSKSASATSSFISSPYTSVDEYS

Neuromedin-K receptor [4] = biological target: T2, Neuromedin-K receptor; test: Displacement of [3H]osanetant from wild type human NK3 receptor expressed in HEK293 cells; format: cell-based
[5] = biological target: T3, Neuromedin-K receptor (Homo sapiens) (UniProt P29371); test: Noncompetitive inhibition at wild type human NK3 expressed in HEK293 cells assessed as decrease in [MePhe7]NKB-induced [3H]IP accumulation after 20 mins; format: cell-based
T3 sequence (whole entry): T2 sequence (P29371 whole entry)
Method in brief: (§2)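 HEK293 cells transiently expressing human NK3 WT or mutant, labeled with myo-[³H]inositol in LiCl buffer. Antagonist preincubated 20 min at 37 °C, then [MePhe⁷]NKB (0.01 nM–1 μM) added for 45 min at 37 °C. [³H]IP read by SPA beads. Schild analysis of EC50 shift and Emax depression across increasing antagonist concentrations gives pA2, slope and mode of antagonism.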

Substance-P receptor [6] = biological target: Substance-P receptor (Homo sapiens, UniProt P25103, F264Y); test: Displacement of radioligand [3H]SP from human NK1 F264Y6.51 mutant expressed in HEK293 cells; format: cell-based; method in brief: as §1
Neuromedin-K receptor [7] = biological target: Neuromedin-K receptor (Homo sapiens, UniProt P29371, Y315F); test: Displacement of radioligand [3H]osanetant at human NK3 Y315F6.51 mutant expressed in HEK293 cells; format: cell-based
[8] = system: T4, Neuromedin-K receptor (Homo sapiens), P29371 [Y247F]; test: Noncompetitive inhibition at human NK3 Y247F5.38 mutant expressed in HEK293 cells assessed as decrease in [MePhe7]NKB-induced [3H]IP accumulation after 20 mins; format: cell-based; method in brief: as §2
T4 sequence (whole entry): T2 sequence (P29371 whole entry) with Y247F

[9] = system: T5, Neuromedin-K receptor (Homo sapiens), P29371 [Y315F]; test: Antagonist activity at human NK3 Y315F6.51 mutant expressed in HEK293 cells assessed as decrease in [MePhe7]NKB-induced [3H]IP accumulation at 10 nM after 20 mins; format: functional, cell-based
T5 sequence (whole entry): T2 sequence (P29371 whole entry) with Y315F

HEK293 [10] = test: Selectivity ratio of Ki for wild type human NK3 receptor expressed in HEK293 cells to Ki for human NK3 Y315F6.51 mutant expressed in HEK293 cells; format: cell-based
HEK293 [11] = test: Selectivity ratio of Ki for human NK3 H316F mutant expressed in HEK293 cells to Ki for wild type human NK3 receptor expressed in HEK293 cells; format: cell-based
Neuromedin-K receptor [12] = biological target: Neuromedin-K receptor (Homo sapiens, UniProt P29371, H316W); test: Displacement of radioligand [3H]osanetant at human NK3 H316W mutant expressed in HEK293 cells; format: cell-based
Substance-P receptor [13] = biological target: T1, Substance-P receptor; test: Binding affinity at human NK1 receptor
HEK293 [14] = test: Selectivity ratio of Ki for human NK3 Y247F mutant expressed in HEK293 cells to Ki for wild type human NK3 receptor expressed in HEK293 cells; format: cell-based
Neuromedin-K receptor [15] = biological target: Neuromedin-K receptor (Homo sapiens, UniProt P29371, Y247W); test: Displacement of radioligand [3H]osanetant at human NK3 Y247W mutant expressed in HEK293 cells; format: cell-based
[16] = system: T5, Neuromedin-K receptor (Homo sapiens), P29371 [Y315F]; test: Noncompetitive inhibition at human NK3 Y315F6.51 mutant expressed in HEK293 cells assessed as decrease in [MePhe7]NKB-induced [3H]IP accumulation after 20 mins; format: cell-based; method in brief: as §2

T1 sequence (P25103 whole entry): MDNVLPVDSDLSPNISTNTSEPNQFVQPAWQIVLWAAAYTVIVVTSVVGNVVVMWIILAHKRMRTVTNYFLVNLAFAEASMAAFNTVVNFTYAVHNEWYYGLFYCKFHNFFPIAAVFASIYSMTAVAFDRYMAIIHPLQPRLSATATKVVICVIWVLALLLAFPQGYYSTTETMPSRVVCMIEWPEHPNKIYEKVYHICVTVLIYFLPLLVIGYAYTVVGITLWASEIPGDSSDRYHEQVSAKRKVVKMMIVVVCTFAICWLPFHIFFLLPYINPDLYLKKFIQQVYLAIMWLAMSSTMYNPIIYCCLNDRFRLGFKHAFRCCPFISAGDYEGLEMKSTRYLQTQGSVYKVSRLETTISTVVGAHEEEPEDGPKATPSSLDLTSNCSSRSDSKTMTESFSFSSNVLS
Chain of Neuromedin-K receptor (Homo sapiens, UniProt P29371, H316W) (P29371 whole entry H316W): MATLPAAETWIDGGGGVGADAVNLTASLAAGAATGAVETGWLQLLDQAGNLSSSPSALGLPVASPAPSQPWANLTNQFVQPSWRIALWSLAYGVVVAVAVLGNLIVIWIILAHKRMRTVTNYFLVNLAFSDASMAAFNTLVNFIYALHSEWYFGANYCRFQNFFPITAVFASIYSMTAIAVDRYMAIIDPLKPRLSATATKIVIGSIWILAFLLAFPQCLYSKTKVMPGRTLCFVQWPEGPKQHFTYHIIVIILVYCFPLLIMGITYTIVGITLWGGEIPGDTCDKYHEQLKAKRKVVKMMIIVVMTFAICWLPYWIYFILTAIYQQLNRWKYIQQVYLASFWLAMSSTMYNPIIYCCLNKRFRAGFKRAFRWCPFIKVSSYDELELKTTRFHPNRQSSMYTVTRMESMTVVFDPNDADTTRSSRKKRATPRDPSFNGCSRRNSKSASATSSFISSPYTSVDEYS
Chain of Neuromedin-K receptor (Homo sapiens, UniProt P29371, Y247W) (P29371 whole entry Y247W): as the sequence (P29371 whole entry H316W) above, with Y247W, W316H counted along it
Chain of Neuromedin-K receptor (Homo sapiens, UniProt P29371, Y315F) (P29371 whole entry Y315F): as the sequence (P29371 whole entry H316W) above, with Y315F, W316H counted along it
Chain of Substance-P receptor (Homo sapiens, UniProt P25103, F264Y) (P25103 whole entry F264Y): as the sequence (P25103 whole entry) above, with F264Y counted along it

Ki (Substance-P receptor [2]): 0.7 nM | Ki (Neuromedin-K receptor [3]): 2.9 nM | Ki (Neuromedin-K receptor [4]): 2.9 nM | inhibition [5]: Active | Ki (Substance-P receptor [6]): 1.1 nM | Ki (Neuromedin-K receptor [7]): 0.7 nM | inhibition [8]: Active | Activity [9]: Active | Ki (Neuromedin-K receptor [12]): 2010 nM | Ki (Substance-P receptor [13]): 0.7 nM | Ki (Neuromedin-K receptor [15]): 3.4 nM | inhibition [16]: Active
Compound: Cc1cc(F)ccc1-c1cc(N2CC[C@H](O)[C@H]2CO)ncc1N(C)C(=O)C(C)(C)c1cc(C(F)(F)F)cc(C(F)(F)F)c1
Ratio Ki (HEK293 [1]): 1.2 | Ratio Ki (HEK293 [10]): 4.1 | Ratio Ki (HEK293 [11]): 4.3 | Ratio Ki (HEK293 [14]): 1.3
